This note sets out measurements from article PMC3983348 (Journal of Medicinal Chemistry, 2014).

The structures appear in SMILES notation. pIC50: −log10 of the molar value. Where two headings read alike, the source gives them in different places. A value given as a limit tells only on which side of the number the result lay.

One may read the GI50 as the concentration at which growth is held to half of that of the control.

One experiment concerns the target T1, recombinant Top1 (Homo sapiens, UniProt P11387).
T1 sequence (P11387 1-765): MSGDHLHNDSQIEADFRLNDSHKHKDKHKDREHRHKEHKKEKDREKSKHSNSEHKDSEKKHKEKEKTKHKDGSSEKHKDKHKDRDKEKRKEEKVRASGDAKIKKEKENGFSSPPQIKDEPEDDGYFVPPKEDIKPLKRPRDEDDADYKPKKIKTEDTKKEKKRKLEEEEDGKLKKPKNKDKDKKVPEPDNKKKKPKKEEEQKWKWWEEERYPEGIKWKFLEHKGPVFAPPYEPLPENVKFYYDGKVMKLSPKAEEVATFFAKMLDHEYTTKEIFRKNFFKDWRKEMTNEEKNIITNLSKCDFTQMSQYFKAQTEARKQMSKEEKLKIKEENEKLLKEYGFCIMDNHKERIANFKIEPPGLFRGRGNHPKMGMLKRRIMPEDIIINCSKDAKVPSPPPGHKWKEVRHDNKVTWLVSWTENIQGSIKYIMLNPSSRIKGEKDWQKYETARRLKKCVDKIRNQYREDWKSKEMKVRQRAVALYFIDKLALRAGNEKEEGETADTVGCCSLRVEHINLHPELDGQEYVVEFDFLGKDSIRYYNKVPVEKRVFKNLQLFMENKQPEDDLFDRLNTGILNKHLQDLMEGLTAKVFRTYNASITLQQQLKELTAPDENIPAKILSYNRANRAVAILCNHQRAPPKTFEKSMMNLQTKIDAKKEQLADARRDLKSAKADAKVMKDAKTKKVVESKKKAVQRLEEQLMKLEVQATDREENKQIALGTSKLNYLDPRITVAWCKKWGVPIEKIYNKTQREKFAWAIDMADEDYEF
The experiment in a line: Top1-mediated DNA cleavage assay. The experiment is classed as biochemical. The following applies: compound-induced DNA cleavage, score based on the activity of 1 μM camptothecin.

The subject of experiment [1] is panel of 60 different human cancer cell lines. Kind of experiment: NCI-60 five-dose assay, mean graph midpoint. In kind it is cell-based. The following applies: mean graph midpoint of growth inhibition, five-dose assay 10^–8 to 10^–4 M.
The next experiment concerns melanoma, UACC-62. Kind of experiment: NCI-60 five-dose assay, UACC-62. The experiment is classed as cell-based. The conditions noted are these: Homo sapiens, UACC-62, read-out: cytotoxicity GI50, melanoma, UACC-62. An outline of the steps: (§1)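 Run in the National Cancer Institute's NCI-60 human cancer cell panel. Test compounds were first screened in a one-dose assay at 10–5 M, reading growth percent relative to vehicle-treated control.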

The next experiment has as its target recombinant TDP1 (Homo sapiens, UniProt Q9NUW8). Kind of experiment: Gel-based assay measuring the inhibition of recombinant TDP1. The experiment is classed as biochemical. In a few lines: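 Gel assay: a 5′-[32P]-labeled single-stranded DNA oligonucleotide with a 3′-phosphotyrosine (N14Y) was incubated with 5 pM recombinant TDP1 and test compound for 15 min at room temperature. Samples were run on 16% denaturing PAGE and quantified by phosphorimager densitometry.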

The test system of the next experiment is renal, SN12C. The experiment in a line: NCI-60 five-dose assay, SN12C. The experiment is classed as cell-based. The following applies: Homo sapiens, read-out: cytotoxicity GI50, renal, SN12C. An outline of the steps: as §1
Setting [2] is: read-out: TDP1 inhibition, score according to IC50.

Chain of recombinant TDP1 (Q9NUW8 whole entry): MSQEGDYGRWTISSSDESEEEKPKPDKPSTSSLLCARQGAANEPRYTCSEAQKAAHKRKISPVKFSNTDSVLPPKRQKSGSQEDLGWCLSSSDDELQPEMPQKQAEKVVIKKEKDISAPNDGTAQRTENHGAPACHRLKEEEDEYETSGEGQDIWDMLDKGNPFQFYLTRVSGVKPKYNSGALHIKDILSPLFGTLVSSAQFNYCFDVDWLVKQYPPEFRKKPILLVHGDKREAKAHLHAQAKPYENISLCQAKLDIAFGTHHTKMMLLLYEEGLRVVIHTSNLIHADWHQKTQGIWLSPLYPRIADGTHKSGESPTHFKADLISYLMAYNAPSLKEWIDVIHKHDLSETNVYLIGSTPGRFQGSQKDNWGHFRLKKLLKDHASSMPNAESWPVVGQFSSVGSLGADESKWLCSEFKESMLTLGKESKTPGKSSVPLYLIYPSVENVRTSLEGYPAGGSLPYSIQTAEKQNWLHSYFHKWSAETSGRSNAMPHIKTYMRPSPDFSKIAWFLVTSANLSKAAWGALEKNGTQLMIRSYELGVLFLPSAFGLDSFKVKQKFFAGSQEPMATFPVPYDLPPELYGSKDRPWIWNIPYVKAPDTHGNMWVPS

On to `COc1cc2c3c(n(CC(O)CO)c(=O)c2cc1OC)-c1cc2c(cc1C3=O)OCO2` (stereo not drawn) [Compound 52, (2′RS)-5,6-Dihydro-6-(2′,3′-dihydroxypropyl)-2,3-dimethoxy-8,9-methylenedioxy-5,11-dioxo-11H-indeno[1,2-c]isoquinoline], for which, at recombinant Top1, the Top1 cleavage result is “++++”. In experiment [1], this compound gave an MGM of 0.065 ± 0.011 µM.

On to `COc1cc2c3c(n(C[C@H](O)CO)c(=O)c2cc1OC)-c1cc2c(cc1C3=O)OCO2` [Compound 53, (2′S)-5,6-Dihydro-6-(2′,3′-dihydroxypropyl)-2,3-dimethoxy-8,9-methylenedioxy-5,11-dioxo-11H-indeno[1,2-c]isoquinoline], for which the Top1 cleavage entry on recombinant Top1 is on record as “++++”. Besides, the MGM in experiment [1] was 0.049 ± 0.003 µM.

In the case of `COc1cc2c3c(n(C[C@@H](O)CO)c(=O)c2cc1OC)-c1cc2c(cc1C3=O)OCO2` [Compound 54, (2′R)-5,6-Dihydro-6-(2′,3′-dihydroxypropyl)-2,3-dimethoxy-8,9-methylenedioxy-5,11-dioxo-11H-indeno[1,2-c]isoquinoline], on recombinant Top1, the Top1 cleavage entry was “++++”. Besides, the MGM in experiment [1] is 0.166 ± 0.005 µM. In the experiment on melanoma, UACC-62, the 50% growth inhibitory concentration (GI50) was found to be 0.025 µM.

`COc1cc2c3c(n(C[C@@H](O)[C@H](O)[C@H](O)CO)c(=O)c2cc1OC)-c1cc2c(cc1C3=O)OCO2` [Compound 55, (2′R,3′S,4′R)-5,6-Dihydro-6-(2′,3′,4′,5′-tetrahydroxypentyl)-2,3-dimethoxy-8,9-methylenedioxy-5,11-dioxo-11H-indeno[1,2-c]isoquinoline]: the Top1 cleavage entry at recombinant Top1 was “+++ (+++, between 75% and 95% activity)”. In experiment [1], the MGM was determined as 5.62 ± 0.18 µM.

As to `COc1cc2c3c(n(C[C@H](O)[C@H](O)[C@H](O)CO)c(=O)c2cc1OC)-c1cc2c(cc1C3=O)OCO2` [Compound 56, (2′S,3′S,4′R)-5,6-Dihydro-6-(2′,3′,4′,5′-tetrahydroxypentyl)-2,3-dimethoxy-8,9-methylenedioxy-5,11-dioxo-11H-indeno[1,2-c]isoquinoline], the pIC50 at recombinant TDP1 (setting [2]) is 3.95 to 4.43. The compound further yielded an MGM in experiment [1] of 1.43 ± 0.44 µM.

For `COc1cc2c3c(n(C[C@@H](O)[C@@H](O)[C@H](O)CO)c(=O)c2cc1OC)-c1cc2c(cc1C3=O)OCO2` [Compound 57, (2′R,3′R,4′R)-5,6-Dihydro-6-(2′,3′,4′,5′-tetrahydroxypentyl)-2,3-dimethoxy-8,9-methylenedioxy-5,11-dioxo-11H-indeno[1,2-c]isoquinoline], the Top1 cleavage entry on recombinant Top1 is recorded as “++++”. The MGM in experiment [1] worked out at 2.94 ± 0.52 µM.

As for `COc1cc2c3c(n(C[C@H](O)[C@@H](O)[C@@H](O)[C@H](O)CO)c(=O)c2cc1OC)-c1cc2c(cc1C3=O)OCO2` [Compound 59, (2′S,3′R,4′S,5′R)-5,6-Dihydro-6-(2′,3′,4′,5′,6′-pentahydroxyhexyl)-2,3-dimethoxy-8,9-methylenedioxy-5,11-dioxo-11H-indeno[1,2-c]isoquinoline], the Top1 cleavage entry on recombinant Top1 is “++ (++, between 50% and 75% activity)”. Further, the pIC50 at recombinant TDP1 (setting [2]) is 3.95 to 4.43.

On to `COc1cc2c3c(n(C[C@H](O)[C@@H](O)[C@H](O)[C@H](O)CO)c(=O)c2cc1OC)-c1cc2c(cc1C3=O)OCO2` [Compound 60, (2′S,3′R,4′R,5′R)-5,6-Dihydro-6-(2′,3′,4′,5′,6′-pentahydroxyhexyl)-2,3-dimethoxy-8,9-methylenedioxy-5,11-dioxo-11H-indeno[1,2-c]isoquinolone], for which the Top1 cleavage entry at recombinant Top1 is “+++ (+++, between 75% and 95% activity)”.

With `COc1cc2c3c(n(C[C@@H](O)[C@@H](O)[C@H](O)[C@H](O)CO)c(=O)c2cc1OC)-c1cc2c(cc1C3=O)OCO2` [Compound 61, (2′R,3′R,4′R,5′R)-5,6-Dihydro-6-(2′,3′,4′,5′,6′-pentahydroxyhexyl)-2,3-dimethoxy-8,9-methylenedioxy-5,11-dioxo-11H-indeno[1,2-c]isoquinoline], the Top1 cleavage entry on recombinant Top1 is recorded as “++++”.

Turning to `COc1cc2c3c(n(C[C@@H]4O[C@H](CO)[C@@H](O)[C@H](O)[C@H]4O)c(=O)c2cc1OC)-c1cc2c(cc1C3=O)OCO2` [Compound 62], the Top1 cleavage entry on recombinant Top1 was “++ (++, between 50% and 75% activity)”. Further, the pIC50 on recombinant TDP1 (read-out: TDP1 IC50) is at most 4.92; on recombinant TDP1 (setting [2]), 3.95 to 4.43.

With `O=C1c2ccccc2-c2c1c1ccc([N+](=O)[O-])cc1c(=O)n2CC(O)CO` (stereo not drawn) [Compound 63, (2′RS)-5,6-Dihydro-6-(2′,3′-dihydroxypropyl)-3-nitro-5,11-dioxo-11H-indeno[1,2-c]isoquinoline], the Top1 cleavage result at recombinant Top1 is “+++ (+++, between 75% and 95% activity)”. This compound also returned an MGM in experiment [1] of 0.389 ± 0.013 µM.

Regarding `O=C1c2ccccc2-c2c1c1ccc([N+](=O)[O-])cc1c(=O)n2C[C@@H](O)CO` [Compound 64, (2′R)-5,6-Dihydro-6-(2′,3′-dihydroxypropyl)-3-nitro-5,11-dioxo-11H-indeno[1,2-c]isoquinoline], the Top1 cleavage entry on recombinant Top1 was “+++ (+++, between 75% and 95% activity)”. Also, in experiment [1], the MGM came to 0.332 ± 0.022 µM.

On to `O=C1c2ccccc2-c2c1c1ccc([N+](=O)[O-])cc1c(=O)n2C[C@@H](O)[C@H](O)[C@H](O)CO` [Compound 65, (2′R,3′S,4′R)-5,6-Dihydro-6-(2′,3′,4′,5′-tetrahydroxypentyl)-3-nitro-5,11-dioxo-11H-indeno[1,2-c]isoquinoline], for which the Top1 cleavage result at recombinant Top1 was “++++”. Besides, in the experiment with renal, SN12C, the concentration for 50% growth inhibition (GI50) was determined as 2.69 µM. For the same compound, the pIC50 at recombinant TDP1 (setting [2]) is 3.95 to 4.43. Besides, the MGM in experiment [1] stood at 1.58 µM.

In the case of `O=C1c2ccccc2-c2c1c1ccc([N+](=O)[O-])cc1c(=O)n2C[C@H](O)[C@H](O)[C@H](O)CO` [Compound 66, (2′S,3′S,4′R)-5,6-Dihydro-6-(2′,3′,4′,5′-tetrahydroxypentyl)-3-nitro-5,11-dioxo-11H-indeno[1,2-c]isoquinoline], the Top1 cleavage entry at recombinant Top1 is listed as “++++(+)”. The compound also returned an MGM in experiment [1] of 0.508 ± 0.041 µM.

In the case of `O=C1c2ccccc2-c2c1c1ccc([N+](=O)[O-])cc1c(=O)n2C[C@@H](O)[C@@H](O)[C@H](O)CO` [Compound 67, (2′R,3′R,4′R)-5,6-Dihydro-6-(2′,3′,4′,5′-tetrahydroxypentyl)-3-nitro-5,11-dioxo-11H-indeno[1,2-c]isoquinoline], the Top1 cleavage entry at recombinant Top1 was “++++”. Besides, the pIC50 on recombinant TDP1 (setting [2]) is 4.43 to 4.92. This compound also displayed an MGM in experiment [1] of 1.66 µM.

For the compound `O=C1c2ccccc2-c2c1c1ccc([N+](=O)[O-])cc1c(=O)n2C[C@H](O)[C@@H](O)[C@H](O)CO` [Compound 68, (2′S,3′R,4′R)-5,6-Dihydro-6-(2′,3′,4′,5′-tetrahydroxypentyl)-3-nitro-5,11-dioxo-11H-indeno[1,2-c]isoquinoline], on recombinant Top1, the Top1 cleavage result is reported as “++++(+)”. Further, on recombinant TDP1 (setting [2]), the pIC50 is 3.95 to 4.43. Moreover, the MGM in experiment [1] was 0.372 ± 0.024 µM.

`O=C1c2ccccc2-c2c1c1ccc([N+](=O)[O-])cc1c(=O)n2C[C@@H](O)[C@@H](O)[C@H](O)[C@H](O)CO` [Compound 70, (2′R,3′R,4′R,5′R)-5,6-Dihydro-6-(2′,3′,4′,5′,6′-pentahydroxyhexyl)-3-nitro-5,11-dioxo-11H-indeno[1,2-c]isoquinoline]: the Top1 cleavage entry on recombinant Top1 is recorded as “++++”. In addition, the pIC50 at recombinant TDP1 (setting [2]) is 3.95 to 4.43. The same compound showed an MGM in experiment [1] of 16.6 µM.

For `O=C1c2ccccc2-c2c1c1ccc([N+](=O)[O-])cc1c(=O)n2C[C@@H]1O[C@H](CO)[C@@H](O)[C@H](O)[C@H]1O` [Compound 71], the Top1 cleavage entry at recombinant Top1 is “++ (++, between 50% and 75% activity)”. Besides, the pIC50 on recombinant TDP1 is at most 4.92; on recombinant TDP1 (setting [2]) it was 4.43 to 4.92.
